Data published in the array DNA melting data of Ke et al. (doi:10.1101/2024.01.08.574731).

Columns and labels:
[1] = folding enthalpy; higher = less favourable; fluorescence melt of hairpins on a sequencing array, two-state fit; conditions: sodium 0.088 M
Summary of the method: (§1)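 Cy3 signals were normalised both to pre-quench Cy3 and to control constructs. They came from library hairpins carrying annealed Cy3 and quencher oligos on a sequenced MiSeq flow cell, imaged in 50 mM Na-HEPES pH 8.0, 25 mM NaCl, in 2.5 °C steps up to 60 °C. Bootstrapped two-state fits gave melting temperature and folding enthalpy, and four replicates were combined by inverse variance. Fitted temperatures were then raised by 9.35 °C to match UV melts.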

[2] = melting temperature; fluorescence melt of hairpins on a sequencing array, two-state fit, raised by 9.35 °C to match UV melts; conditions: sodium 0.088 M
Summary of the method: as §1

Sequence	folding enthalpy [1] [kcal/mol]	Tm [2] [°C]
GCTACCGAAAGGTTAAGC ((((((....)))..)))	-19.6	39.4
GATCTATGCCTAGATC ((((((....))))))	-33.3	41
GAGCACGGAAACGCGCTC ((((.((....)).))))	-42.9	55.3
GGACTTCGAAAGAAATCC (((.(((....))).)))	-26.6	37.3
GTCTAAGGAAACTTAGAC (((((((....)))))))	-41.9	51.5
GATCAGCAGGCTGATC ((((((....))))))	-42.1	59.2
GATCGTTCATACGATC ((((((....))))))	-46.9	54.9
GTCTACGGAAACGTAAAC ((.((((....)))).))	-14.4	27.7
GCCTTACGAAAGTACGGC (((.(((....))).)))	-46.5	52.2
GGCCATGGAAACGTGGCC (((((.(....).)))))	-52.1	62
GTTTGTCGAAAGACTAAC (((.(((....))).)))	-23.9	45.8
GACCGAGCGAAAGCTGTC (((..(((....))))))	-15.3	36.8
GAAACCGAAAGGTTTTC ((((((....))).)))	-17.3	50.6
GTTGTTGGAAACAGCAAC ((((.((....)).))))	-16.7	45.3
GATCGGCCTCCCGATC ((((((....))))))	-35	55.8
GTCACGGGAAACCATGAC ((((.((....)).))))	-29.9	41.7
GAAGACCGAAAGGTATTC (((.(((....))).)))	-32.5	50.8
GCTGTCGAAAGACTGAGC ((((((....)))..)))	-18.5	43
CGTCTGCGGAAACGCACG (((..(((....))))))	-12.2	38.7
CAAACAGAAATGGTTG (((.((....)).)))	-13	29.4
GGCATTGGAAACAACGCC (((.(((....))).)))	-34.4	44.6
GCAACGCGAAAGCGTGC (((.(((....))))))	-14.2	69.1
GGGAAGAAATTCCC (((((....)))))	-19.9	44.6

Sequence	folding enthalpy [1] [kcal/mol]	Tm [2] [°C]
GATCGATAAGTCGATC ((((((....))))))	-44	52.5
GATCTTCTAGAAGATC ((((((....))))))	-40.9	49.6
GATCGGCACGCCGATC ((((((....))))))	-31.6	67.8
GTGTTAGGAAACTGACAC ((((.((....)).))))	-33.8	46.1
GCGTCAGGAAACCGACGC (((((.(....).)))))	-32.9	58.6
GACGACGGAAACGTTGTC (((.(((....))).)))	-43.1	55
GTACAAACGAAAGTTTAC (((..(((....))))))	-8.86	22.1
GGTACTGGAAACAGTATC (.(((((....))))).)	-21.3	44.4
GATCGGACCACCGATC ((((((....))))))	-37.2	56.9
GTGTACGGAAACGTACAC (((((((....)))))))	-33.6	67.2
GGATGCGAAAGCATGTCC ((((((....)))..)))	-11.7	35.9
GATAGCACGAAAGTGATC (((..(((....))))))	-9.8	28.4
GTGCTCGGAAACGAGTGC (..((((....))))..)	-24.2	50.4
GTGTAAGGAAACTTACAC (((((((....)))))))	-42.2	54.2
GGCCGTCCGAAAGGAGCC (((..(((....))))))	-15.8	43.4
GCCTGTGCGAAAGCAGGC (((..(((....))))))	-26.6	56.5
GCACTACCGAAAGGTTGC (((..(((....))))))	-15.9	39.6
GAGTCCGAAAGGATACTC ((((((....)))..)))	-17.9	38.6
GTCCCTGGAAACAGGAAC ((.((((....)))).))	-21.6	36.1
GCCGCCGAAAGGCCGGGC ((((((....)))..)))	-16.9	60.4
CGCGACGGAAACGTTGCG (((.(((....))).)))	-54.2	61
GACATGGGAAACCGTGTC ((((.((....)).))))	-30.9	52.1
GATCACGACTGTGATC ((((((....))))))	-37.1	64

Sequence	folding enthalpy [1] [kcal/mol]	Tm [2] [°C]
GGATGGCGAAAGCCCTCC (((.(((....))).)))	-31.2	49.2
GCACTGCGAAAGCATCGC ((..(((....)))..))	-12.8	39.5
GATCGATCGTTCGATC ((((((....))))))	-36	53.5
GATCGAAAACTCGATC ((((((....))))))	-30.3	47.2
GCAACGGGAAACCGCTGC (((.(((....))).)))	-44	51.5
GATCATAAGGATGATC ((((((....))))))	-32.5	45.3
GGTCGTCGAAAGACCACC (((.(((....))).)))	-19.8	45.9
GGGAGGGGAAACCCTTCC ((.((((....)))).))	-32.4	51.6
GATCTCGTTAGAGATC ((((((....))))))	-39.9	65.1
GAGCCTGGAAACGGGCTC (((((.(....).)))))	-47.8	58.9
TAAACGAAAGTTTA (((((....)))))	-15.4	41.5
GATCGTTGTAACGATC ((((((....))))))	-48.8	58.4
CGCTCGGAAACGATGGCG ((((((....)))..)))	-31.2	45.7
GATCTTAGCGAAGATC ((((((....))))))	-31.2	43.4
GGGAGAGGAAACCCTCCC (((((.(....).)))))	-28.6	47.6
GGTCGTGGAAACGCGATC (.(((.(....).))).)	-26.9	43.8
GATCGACAACTCGATC ((((((....))))))	-33.8	48.5
CATCTGAAAAGATG (((((....)))))	-25.1	44.5
GCCCCGCGAAAGCGGCGC ((.((((....)))).))	-16.6	59.7
GCTATTCGAAAGAACAGC (((.(((....))).)))	-29.6	40.4
GGTTTTACGAAAGTAACC (((..(((....))))))	-11.8	31.7
GCTTAGGGAAACCCAAGC ((((.((....)).))))	-26.7	44
GCAAGGGGAAACCCTCGC ((.((((....)))).))	-23.4	45

Sequence	folding enthalpy [1] [kcal/mol]	Tm [2] [°C]
GAGCGACGAAAGTCCCTC (((.(((....))).)))	-16.1	43.6
GATCCCGAAAGGGCATC ((((((....))).)))	-17	42.1
GCTAACGAAAGTTTTAGC ((((((....)))..)))	-17.4	33.6
GATCTTCATAAAGATC ((((((....))))))	-35.6	43.5
GATCGCTCGGGCGATC ((((((....))))))	-38.6	69.2
GAATACGAAAGTAGTTC ((((((....))).)))	-10.9	26.8
CGGTCGGAAACGATCCCG ((((((....)))..)))	-17.9	34.9
GTCTCCGAAAGGAGGAC ((((((....))).)))	-16.4	50.8
GATCACCGTCGTGATC ((((((....))))))	-39	55.2
GCGTCCGAAAGGAGTCGC ((((((....)))..)))	-22.9	49.5
GATCACACTTGTGATC ((((((....))))))	-39.4	56.4
GACTCGGGAAACCAAGTC ((((.((....)).))))	-25	37.6
CGCTGGCGGAAACGCGCG (((..(((....))))))	-19.5	52.5
GGGGCGTCGAAAGACCCC (((..(((....))))))	-16.9	57.3
GTCCTCGAAAGAGCTGAC ((((((....)))..)))	-12.4	29.5
GACTCGGGAAACCGAACC (..((((....))))..)	-9.35	22.6
GATCGGAAGGCCGATC ((((((....))))))	-35.7	53.9
GCAAGAACGAAAGTTTGC (((..(((....))))))	-22.5	42.7
GCAGCGCGAAAGCAATGC (((..((....))..)))	-25.3	54.9
GTGTGTGGAAACACATAC ((.((((....)))).))	-20.3	50
GGACCTCGAAAGAGTTCC (((.(((....))).)))	-27.2	45
GCCCGGCGAAAGCATGGC (((..((....))..)))	-19	56
GCCCCCGAAAGGGTAGGC ((((((....)))..)))	-23.3	55.9
